From ChEMBL document CHEMBL3352439, “γ-Butyrolactone, cytochalasin, cyclic carbonate, eutypinic acid, and phenalenone derivatives from the soil fungus Aspergillus sp. PSU-RSPG185” (J Nat Prod, 2014)
Active and inactive are the calls of the source. The rule behind the calls is not given here.

Tests used:
[1] = tested on: KB; experiment: Cytotoxicity against human KB cells by colorimetric method; assay type: functional, cell-based
Summary of the method: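 KB cells assayed by the method of O'Brien and coworkers; ellipticine as reference compound; IC50 derived.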

[2] = tested on: Plasmodium falciparum; experiment: Antimalarial activity against multidrug-resistant Plasmodium falciparum K1 assessed as [3H]-hypoxanthine incorporation 24 to 42 hrs by scintillation counting analysis; assay type: functional, organism-based
Summary of the method: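 Microculture radioisotope technique against multidrug-resistant K1 parasites; dihydroartemisinin as reference drug.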

[3] = tested on: Mycobacterium tuberculosis; experiment: Antimicrobial activity against Mycobacterium tuberculosis H37Ra assessed as growth inhibition by green fluorescent protein-based fluorescent detection; assay type: functional, organism-based
Summary of the method: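 Growth inhibition read by GFP-based fluorescence; isoniazid as reference drug; result reported as MIC.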

[4] = tested on: Vero; experiment: Cytotoxicity against african green monkey Vero cells by colorimetric method; assay type: cell-based; details: Chlorocebus sabaeus
Summary of the method: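 Vero cells assayed by a colorimetric method; ellipticine as reference compound; IC50 derived.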

| SMILES | inhibition [1] | Activity [2] | Activity [3] | IC50 [1] [µM] | IC50 [4] [µM] |
| --- | --- | --- | --- | --- | --- |
| CC1=C[C@@H]2[C@H]3[C@H]([C@H](O)C(=O)[C@]24C(=O)N[C@@H](CC(C)C)[C@@H]4[C@@H]1C)[C@@H](O)CCC[C@]3(C)O | inactive | inactive | inactive | – | – |
| COc1c(O)c2c3c(c(O)cc(C)c3c1O)C(=O)[C@](C)(C/C=C(\C)CC/C=C(\C)CC[C@@H](O)C(C)(C)O)C2=O | inactive | inactive | inactive | – | – |
| C=C(C)C#Cc1cc(C(=O)O)ccc1O | inactive | inactive | inactive | – | – |
| CO[C@@]1(C/C=C(\C)CC/C=C(\C)CC[C@@H](O)C(C)(C)O)C(=O)c2c(O)cc(C)c3c(O)c(C)c(O)c(c23)C1=O | – | inactive | inactive | 48.4 | 34.2 |
